One series addresses T1, wt horcolin (Hordeum vulgare, UniProt Q5U9T2).
T1 sequence (Q5U9T2 1-146): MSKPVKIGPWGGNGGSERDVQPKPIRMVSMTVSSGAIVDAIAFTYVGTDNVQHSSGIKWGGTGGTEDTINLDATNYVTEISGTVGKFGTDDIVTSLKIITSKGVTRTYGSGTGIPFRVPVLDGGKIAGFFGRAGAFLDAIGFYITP
As to the kind of experiment: 1H-15N HSQC-detected NMR titration with TITAN 2D lineshape modeling, wt horcolin. In kind it is binding, Hordeum vulgare (barley).

A further series has as its target T2, D138A horcolin (Hordeum vulgare, UniProt Q5U9T2, D138A).
T2 sequence (Q5U9T2 1-146 D138A): T1 sequence (Q5U9T2 1-146) with D138A
In kind it is binding, Hordeum vulgare (barley). Summed up: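 Uniformly 15N-labelled, C-terminally His-tagged D138A horcolin was expressed in E. coli BL21(DE3) in M9 medium and purified on Ni-NTA. Samples were in 25 mM Tris, 50 mM NaCl, 1 mM EDTA, 0.03% NaN3, 10% D2O, pH 7.4. 1H-15N HSQC spectra were recorded at 18 methyl-α-D-mannose concentrations from 0 to 167 mM. Lineshapes of 14 residues were globally fitted in TITAN; errors are SD of 100 bootstrap replicas.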

The target in another series is T3, D39A horcolin (Hordeum vulgare, UniProt Q5U9T2, D39A).
T3 sequence (Q5U9T2 1-146 D39A): T1 sequence (Q5U9T2 1-146) with D39A
Format: binding, Hordeum vulgare (barley). Put shortly: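 15N-labelled D39A horcolin carried a C-terminal His tag, was expressed in E. coli BL21(DE3) in M9 medium and purified by Ni-NTA. NMR buffer was pH 7.4: 25 mM Tris, 50 mM NaCl, 1 mM EDTA, 0.03% NaN3, 10% D2O. HSQC spectra were taken over 21 methyl-α-D-mannose points from 0 to 914 mM. Sixteen residues were globally lineshape-fitted in TITAN; errors are SD of 100 bootstraps.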

The series “crystal structure” deals with the molecule itself. Kind of series: crystal structure.
For the next series, the target named is HIV gp120. The conditions noted are these: read-out: equilibrium dissociation constant (Kd); cited from earlier work.
Another series has as its system HIV-1. The conditions noted are these: cited from earlier work.

Positions count from the first letter of the chain named.

For orientation: Kd means the constant that tells how readily two partners part at equilibrium. Turning to `CO[C@H]1O[C@H](CO)[C@@H](O)[C@H](O)[C@@H]1O` [mannose, methyl-α-D-mannose], the koff1 entry at wt horcolin (CBS1, wt horcolin, sequential model) was “(2.4 ± 0.2) x 10^3 s^-1”; on D39A horcolin (CBS1 only, D39A horcolin, two-state model), “(16.4 ± 0.7) x 10^3 s^-1”. Further, the kon1 entry on wt horcolin (CBS1, wt horcolin, sequential model, from koff and Kd) is listed as “(1.19 ± 0.08) x 10^5 M^-1s^-1”; at D39A horcolin (CBS1 only, D39A horcolin, from koff and Kd) it was “(2.9 ± 0.1) x 10^5 M^-1s^-1”. Also, the koff2 result at wt horcolin (CBS2, wt horcolin, sequential model) was “(2.5 ± 0.1) x 10^3 s^-1”; at D138A horcolin (CBS2 only, D138A horcolin, two-state model), “(5.0 ± 0.4) x 10^3 s^-1”. Also, the kon2 result at wt horcolin (CBS2, wt horcolin, sequential model, from koff and Kd) is recorded as “(5.3 ± 0.2) x 10^5 M^-1s^-1”; at D138A horcolin (CBS2 only, D138A horcolin, from koff and Kd), “(1.6 ± 0.1) x 10^6 M^-1s^-1”. Besides, the Kd at wt horcolin (Kd1, CBS1, wt horcolin, two-binding-site non-cooperative (NC) model, cluster of four residues) came out at 59 ± 2 mM; on wt horcolin (Kd1, CBS1, wt horcolin, two-site sequential binding model, 25 °C, pH 7.4) it was 19.9 ± 0.1 mM; at wt horcolin (Kd2, CBS2, wt horcolin, two-binding-site non-cooperative (NC) model, cluster of four residues) it was 7.7 ± 0.1 mM; at wt horcolin (Kd2, CBS2, wt horcolin, two-site sequential binding model, 25 °C, pH 7.4) it was 4.71 ± 0.02 mM; at D138A horcolin it was 3.2 ± 0.3 mM; on D39A horcolin it was 55.6 ± 0.2 mM. The “binding free energy difference ΔΔG^0 between CBS2 and CBS1” value at wt horcolin (wt horcolin) amounted to 0.85 kcal/mol. The “fold higher affinity for CBS2 than CBS1” value at wt horcolin (wt horcolin, sequential model) was determined as 4.2 fold. Further, the “fold increase of koff at CBS2, D138A versus wt” value on D138A horcolin is listed as 2 fold. Moreover, the “fold increase of kon at CBS2, D138A versus wt” value at D138A horcolin came to 3 fold. In addition, the “fold increase of koff at CBS1, D39A versus wt” value on D39A horcolin is given as 7 fold. In addition, the “fold increase of kon at CBS1, D39A versus wt” value at D39A horcolin was 2.4 fold. The “ΔΔG^0 between the two single-site binding events” value at D39A horcolin (D138A (CBS2) versus D39A (CBS1) horcolin) was determined as 1.7 kcal/mol. The “factor of difference in koff between single-binding-site mutants” value on D39A horcolin (D138A versus D39A horcolin) is listed as 3.3. Moreover, the “fold difference in kon between single-binding-site mutants” value at D39A horcolin (D138A versus D39A horcolin) is given as 5.3 fold.

B1: horcolin (natural protein, Hordeum vulgare (barley))
chain: T1 sequence (Q5U9T2 1-146)
The term stoichiometry N denotes the number of molecules, sites or subunits per partner or assembly. For the molecule B1, the “stoichiometry N” value in the series “crystal structure” is 2.

B2: horcolin: dimeric mannose-specific jacalin-related lectin from Hordeum vulgare (barley), 146 amino acids per protomer (protein)
chain: T1 sequence (Q5U9T2 1-146)
On to B2, for which the Kd at HIV gp120 is 14.4 nM. Further, the HIV-1 neutralization entry with HIV-1 was “has the ability to neutralize HIV-1”.

Source of the values: publication PMC7612733 (Biochemistry, 2022).
